According to ChEMBL document CHEMBL3286131, “Design, synthesis and systematic evaluation of cytotoxic 3-heteroarylisoquinolinamines as topoisomerases inhibitors” (Eur J Med Chem, 2014):
Values joined by “and” are separate entries in the source; they are usually repeats but may differ in a detail not shown here. Equal entries are not always repeated.

Columns and labels:
[1] = molecular target: T1, DNA topoisomerase 1 (Homo sapiens) (UniProt P11387); assay: Inhibition of recombinant human DNA topoisomerase-1-mediated relaxation of supercoiled DNA pBR322 at 20 uM after 7 hrs using ethidium bromide staining by agarose gel electrophoresis analysis
T1 sequence (whole entry): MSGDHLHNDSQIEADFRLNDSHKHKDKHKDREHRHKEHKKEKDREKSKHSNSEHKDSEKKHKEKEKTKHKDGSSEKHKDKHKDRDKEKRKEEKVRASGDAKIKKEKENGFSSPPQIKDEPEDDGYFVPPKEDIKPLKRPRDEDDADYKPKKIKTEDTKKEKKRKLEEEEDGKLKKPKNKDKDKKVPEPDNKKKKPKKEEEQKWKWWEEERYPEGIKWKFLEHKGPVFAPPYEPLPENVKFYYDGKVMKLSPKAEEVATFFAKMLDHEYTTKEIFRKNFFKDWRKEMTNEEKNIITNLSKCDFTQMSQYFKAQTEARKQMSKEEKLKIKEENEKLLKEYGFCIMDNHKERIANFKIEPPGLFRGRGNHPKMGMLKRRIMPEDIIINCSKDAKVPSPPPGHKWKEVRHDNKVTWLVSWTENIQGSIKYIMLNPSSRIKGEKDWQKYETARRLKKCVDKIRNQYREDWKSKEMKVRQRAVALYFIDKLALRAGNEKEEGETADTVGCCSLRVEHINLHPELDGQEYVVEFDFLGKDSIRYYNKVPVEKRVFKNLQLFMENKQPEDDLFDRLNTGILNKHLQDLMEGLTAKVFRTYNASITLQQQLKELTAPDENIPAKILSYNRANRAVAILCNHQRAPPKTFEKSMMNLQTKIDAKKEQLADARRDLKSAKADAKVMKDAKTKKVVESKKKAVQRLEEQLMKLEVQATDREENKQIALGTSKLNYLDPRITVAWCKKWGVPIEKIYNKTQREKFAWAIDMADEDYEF
Outline: (§1)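 pBR322 (100 ng) incubated with recombinant human topo I (0.4 units) ± compound for 30 min at 37 °C. Buffer: 10 mM Tris-HCl pH 7.9, 150 mM NaCl, 0.1% BSA, 1 mM spermidine, 5% glycerol. Quenched with sarcosyl stop solution. 1% agarose gel run at 15 V for 7 h in TAE, ethidium bromide stain, supercoiled DNA quantified under UV.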

[2] = molecular target: DNA topoisomerase 2-alpha (Homo sapiens) (UniProt P11388); assay: Inhibition of human DNA topoisomerase-2a-mediated relaxation of supercoiled DNA pBR322 at 100 uM after 4 hrs using ethidium bromide staining by agarose gel electrophoresis analysis
Sequence of DNA topoisomerase 2-alpha (Homo sapiens) (P11388 whole entry): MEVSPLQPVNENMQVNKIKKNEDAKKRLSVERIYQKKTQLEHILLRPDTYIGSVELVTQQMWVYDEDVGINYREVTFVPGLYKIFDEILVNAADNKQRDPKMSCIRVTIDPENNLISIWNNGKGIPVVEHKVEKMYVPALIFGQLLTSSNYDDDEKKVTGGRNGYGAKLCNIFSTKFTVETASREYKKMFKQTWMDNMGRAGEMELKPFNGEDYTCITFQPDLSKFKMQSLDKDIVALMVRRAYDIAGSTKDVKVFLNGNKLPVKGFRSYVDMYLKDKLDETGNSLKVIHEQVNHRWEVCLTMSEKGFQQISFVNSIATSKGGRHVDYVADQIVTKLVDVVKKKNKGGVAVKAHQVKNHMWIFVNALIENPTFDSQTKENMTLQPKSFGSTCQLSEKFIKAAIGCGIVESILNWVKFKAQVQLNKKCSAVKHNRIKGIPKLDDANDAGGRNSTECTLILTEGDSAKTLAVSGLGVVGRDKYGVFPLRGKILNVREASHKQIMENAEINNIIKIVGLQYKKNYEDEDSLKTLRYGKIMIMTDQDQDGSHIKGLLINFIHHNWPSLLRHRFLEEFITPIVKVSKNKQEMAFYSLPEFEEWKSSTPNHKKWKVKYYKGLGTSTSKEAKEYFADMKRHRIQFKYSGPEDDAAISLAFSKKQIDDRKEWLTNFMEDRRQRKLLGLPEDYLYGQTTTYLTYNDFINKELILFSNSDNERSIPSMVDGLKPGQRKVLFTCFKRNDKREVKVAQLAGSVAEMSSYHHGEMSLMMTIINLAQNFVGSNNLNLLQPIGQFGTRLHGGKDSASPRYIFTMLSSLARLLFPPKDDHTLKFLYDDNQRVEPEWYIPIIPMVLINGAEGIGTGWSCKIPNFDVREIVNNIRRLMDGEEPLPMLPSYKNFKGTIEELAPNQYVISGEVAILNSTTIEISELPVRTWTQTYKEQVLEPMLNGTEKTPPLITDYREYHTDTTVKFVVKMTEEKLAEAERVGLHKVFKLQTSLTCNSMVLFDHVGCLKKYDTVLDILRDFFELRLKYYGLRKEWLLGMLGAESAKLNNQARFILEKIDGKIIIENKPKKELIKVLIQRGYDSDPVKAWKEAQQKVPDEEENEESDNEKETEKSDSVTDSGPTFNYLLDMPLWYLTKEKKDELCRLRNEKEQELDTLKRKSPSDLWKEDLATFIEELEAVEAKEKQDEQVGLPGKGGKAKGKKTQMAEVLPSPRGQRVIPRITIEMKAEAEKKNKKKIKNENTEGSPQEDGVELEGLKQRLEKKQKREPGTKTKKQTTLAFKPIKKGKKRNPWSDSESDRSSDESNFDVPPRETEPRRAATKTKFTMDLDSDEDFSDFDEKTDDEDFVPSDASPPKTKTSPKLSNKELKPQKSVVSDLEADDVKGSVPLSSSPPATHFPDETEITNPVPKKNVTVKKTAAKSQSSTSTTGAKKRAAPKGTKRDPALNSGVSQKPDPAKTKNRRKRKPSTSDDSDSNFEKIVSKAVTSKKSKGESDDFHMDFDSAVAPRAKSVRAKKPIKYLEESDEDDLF
Outline: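 Supercoiled pBR322 (200 ng) incubated with human topo IIα (1 unit) ± compound for 30 min at 30 °C. Buffer: 10 mM Tris-HCl pH 7.9, 50 mM NaCl, 50 mM KCl, 5 mM MgCl2, 1 mM EDTA, 1 mM ATP, BSA. Stopped with EDTA. 1% agarose gel run at 25 V for 4 h in TAE, ethidium bromide stain, supercoiled DNA quantified by UV imaging.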

[3] = molecular target: T1, DNA topoisomerase 1 (Homo sapiens); assay: Inhibition of recombinant human DNA topoisomerase-1-mediated relaxation of supercoiled DNA pBR322 at 100 uM after 7 hrs using ethidium bromide staining by agarose gel electrophoresis analysis; outline: as §1
HeLa [4] = assay: Cell cycle arrest in human HeLa cells assessed as accumulation at S phase phase at 5 uM after 24 hrs using ethidium bromide staining by flow cytometry analysis relative to control; assay type: functional; settings: in the assay text read “propidium iodide staining” for “ethidium bromide staining”
Outline: (§2)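 HeLa cells exposed to graded compound concentrations for 24 h, harvested by centrifugation, PBS-washed twice, fixed overnight on ice in 70% ethanol. Stained with 10 μg/mL propidium iodide plus 0.5 mg/mL RNase and 0.1% Triton X-100 in PBS, 30 min at 37 °C in the dark. Flow cytometry gates: sub-G0/G1, G0/G1, S, G2/M.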

HeLa [5] = assay: Cell cycle arrest in human HeLa cells assessed as accumulation at G0/G1 phase phase at 25 uM after 24 hrs using […] by flow cytometry analysis relative to control; assay type: functional; outline: as §2
HeLa [6] = assay: Cell cycle arrest in human HeLa cells assessed as accumulation at sub-G0/G1 phase at 25 uM after 24 hrs using […] by flow cytometry analysis relative to control; assay type: functional; outline: as §2
HeLa [7] = assay: Cell cycle arrest in human HeLa cells assessed as accumulation at S phase phase at 10 uM after 24 hrs using ethidium bromide staining by flow cytometry analysis relative to control; assay type: functional; settings: in the assay text read “propidium iodide staining” for “ethidium bromide staining”; outline: as §2
HeLa [8] = assay: Cell cycle arrest in human HeLa cells assessed as accumulation at S phase phase at 50 uM after 24 hrs using […] by flow cytometry analysis relative to control; assay type: functional; outline: as §2
HeLa [9] = assay: Cell cycle arrest in human HeLa cells assessed as accumulation at G2/M phase phase at 50 uM after 24 hrs using […] by flow cytometry analysis relative to control; assay type: functional; outline: as §2
HeLa [10] = assay: Cell cycle arrest in human HeLa cells assessed as accumulation at G0/G1 phase phase at 50 uM after 24 hrs using […] by flow cytometry analysis relative to control; assay type: functional; outline: as §2
HeLa [11] = assay: Cell cycle arrest in human HeLa cells assessed as accumulation at G0/G1 phase phase at 5 uM after 24 hrs using ethidium bromide staining by flow cytometry analysis relative to control; assay type: functional; settings: in the assay text read “propidium iodide staining” for “ethidium bromide staining”; outline: as §2
[12] = Cytotoxicity against human HCT15 cells after 2 days; assay type: functional, cell-based, HCT-15
Outline: (§3)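 Cells seeded at 2-4 × 10^4 per well in medium with 10% FBS and incubated overnight at 37 °C, 5% CO2. Graded compound concentrations added on day 2. CCK-8 reagent added on day 4 for a further 4 h, absorbance read at 450 nm. IC50 from a four-parameter logistic fit; mean ± S.D. of three experiments run in triplicate.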

HeLa [13] = assay: Cell cycle arrest in human HeLa cells assessed as accumulation at sub-G0/G1 phase at 50 uM after 24 hrs using […] by flow cytometry analysis relative to control; assay type: functional; outline: as §2
DU-145 = assay: Cytotoxicity against human DU145 cells after 2 days; assay type: functional, cell-based; outline: as §3
HeLa [14] = assay: Cell cycle arrest in human HeLa cells assessed as accumulation at G2/M phase phase at 10 uM after 24 hrs using ethidium bromide staining by flow cytometry analysis relative to control; assay type: functional; settings: in the assay text read “propidium iodide staining” for “ethidium bromide staining”; outline: as §2
HeLa [15] = assay: Cell cycle arrest in human HeLa cells assessed as accumulation at S phase phase at 25 uM after 24 hrs using […] by flow cytometry analysis relative to control; assay type: functional; outline: as §2
HeLa [16] = assay: Cell cycle arrest in human HeLa cells assessed as accumulation at G2/M phase phase at 5 uM after 24 hrs using ethidium bromide staining by flow cytometry analysis relative to control; assay type: functional; settings: in the assay text read “propidium iodide staining” for “ethidium bromide staining”; outline: as §2
[17] = Cytotoxicity against human MCF10A cells after 2 days; assay type: cell-based, MCF-10A; settings: mcf-10a; outline: as §3
HeLa [18] = assay: Cell cycle arrest in human HeLa cells assessed as accumulation at G2/M phase phase at 25 uM after 24 hrs using […] by flow cytometry analysis relative to control; assay type: functional; outline: as §2
HeLa [19] = assay: Cell cycle arrest in human HeLa cells assessed as accumulation at G0/G1 phase phase at 10 uM after 24 hrs using ethidium bromide staining by flow cytometry analysis relative to control; assay type: functional; settings: in the assay text read “propidium iodide staining” for “ethidium bromide staining”; outline: as §2
HeLa [20] = assay: Cell cycle arrest in human HeLa cells assessed as accumulation at sub-G0/G1 phase at 10 uM after 24 hrs using ethidium bromide staining by flow cytometry analysis relative to control; assay type: functional; settings: in the assay text read “propidium iodide staining” for “ethidium bromide staining”; outline: as §2
T47D = assay: Cytotoxicity against human T47D cells after 2 days; assay type: functional, cell-based; settings: t47d; outline: as §3

Row | Compound | inhibition [1] | inhibition [2] | inhibition [3] | Activity (HeLa [4]) [%] | Activity (HeLa [5]) [%] | Activity (HeLa [6]) [%] | Activity (HeLa [7]) [%] | Activity (HeLa [8]) [%] | Activity (HeLa [9]) [%] | Activity (HeLa [10]) [%] | Activity (HeLa [11]) [%] | Activity (HeLa [13]) [%] | Activity (HeLa [14]) [%] | Activity (HeLa [15]) [%] | Activity (HeLa [16]) [%] | IC50 [17] [µM] | Activity (HeLa [18]) [%] | Activity (HeLa [19]) [%] | Activity (HeLa [20]) [%] | IC50 (T47D) [µM] | further results
1 | Cc1ccc2cc(-c3cccs3)nc(N3CCOCC3)c2c1 | 1.1% and 3.7% | 0% and 5.1% | 71.9% and 77.9% |  |  |  |  |  |  |  |  |  |  |  |  |  |  |  |  |  | 
2 | Cc1ccc2cc(-c3cccs3)nc(N3CCCCC3)c2c1 | 0% | 3.6% and 13.7% | 77.5% and 89.6% |  |  |  |  |  |  |  |  |  |  |  |  |  |  |  |  |  | 
3 | Cc1ccc2cc(-c3cccs3)nc(N3CCN(C)CC3)c2c1 | 0% | 0% | 29.6% and 35.9% |  |  |  |  |  |  |  |  |  |  |  |  |  |  |  |  |  | 
4 | CCN1CCN(c2nc(-c3cccs3)cc3ccc(C)cc23)CC1 | 6.5% | 0% |  |  |  |  |  |  |  |  |  |  |  |  |  |  |  |  |  |  | 
5 | CCN1CCN(c2nc(-c3cccs3)cc3ccccc23)CC1.Cl |  |  |  | 9.99 | 54.43 | 2.67 | 12.88 | 6.9 | 3.46 | 31.74 | 68.51 | 54.68 | 20 | 18.42 | 15.9 | 23.8 | 15.75 | 57.14 | 2.59 | 8.08 | IC50 ([12]; hct-15): 9.29 µM; IC50 (DU-145; Homo sapiens, DU-145, 48 h): 46.6 µM
6 | CCN1CCN(c2nc(-c3cccs3)cc3ccccc23)CC1 |  |  |  | 10.47 | 55.62 | 3.77 | 9.46 | 7.96 | 11.7 | 71.23 | 65.03 | 3.97 | 17.28 | 13.4 | 14.89 | 49 | 19.68 | 66.35 | 2.08 | 17.4 | IC50 ([12]; Homo sapiens, HCT-15, 48 h): 7.42 µM; IC50 (DU-145; du-145): > 50 µM
7 | c1csc(-c2cc3ccccc3c(N3CCNCC3)n2)c1 |  |  |  | 13.11 | 67.7 | 1.77 | 12.03 | 1.16 | 0.72 | 4.52 | 59.83 | 90.21 | 16.57 | 8.71 | 16.28 | 44.1 | 14.88 | 61.34 | 1.85 | 9.53 | IC50 ([12]; hct-15): 1.25 µM; IC50 (DU-145; du-145): 17.6 µM
8 | CCN1CCN(c2nc(-c3cccs3)cc3cc(C)ccc23)CC1 |  |  |  | 9.77 | 63.92 | 3.17 | 13.41 | 0.47 | 0.22 | 2.37 | 65.61 | 96.49 | 18.01 | 13.57 | 17.4 | 33.9 | 13.75 | 58.48 | 2.63 | 8.45 | IC50 ([12]; Homo sapiens, HCT-15, 48 h): 2.41 µM; IC50 (DU-145; Homo sapiens, DU-145, 48 h): 17.2 µM
9 | Cl.c1csc(-c2cc3ccccc3c(N3CCNCC3)n2)c1 |  |  |  | 12.7 | 7.25 | 85.1 | 7.13 | 0.04 | 0.02 | 0.18 | 60.31 | 99.58 | 15.05 | 1.85 | 16.24 | 18.1 | 1.23 | 67.99 | 3.57 | 4.51 | IC50 ([12]; hct-15): 5.45 µM; IC50 (DU-145; du-145): 8.25 µM
